Shown are actives, neighbours in structure and some others; about 3.5% of the full set was active somewhere.
pPAFAH FP inh – inhibitors of human plasma PAF acetylhydrolase (pPAFAH) | recombinant pPAFAH, FP-rhodamine probe fluorescence polarization | inhibition, % at 3.39 µM | actives 1.5% (n = 330,000) | AID 463082 | Q13093;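 active = inhibition above the mean inhibition across the screen plus 3 SD, cut at about 25% in these data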;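 note: inhibitors block binding of the rhodamine activity-based probe so polarization drops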
Target sequence (Q13093 whole entry, looked up): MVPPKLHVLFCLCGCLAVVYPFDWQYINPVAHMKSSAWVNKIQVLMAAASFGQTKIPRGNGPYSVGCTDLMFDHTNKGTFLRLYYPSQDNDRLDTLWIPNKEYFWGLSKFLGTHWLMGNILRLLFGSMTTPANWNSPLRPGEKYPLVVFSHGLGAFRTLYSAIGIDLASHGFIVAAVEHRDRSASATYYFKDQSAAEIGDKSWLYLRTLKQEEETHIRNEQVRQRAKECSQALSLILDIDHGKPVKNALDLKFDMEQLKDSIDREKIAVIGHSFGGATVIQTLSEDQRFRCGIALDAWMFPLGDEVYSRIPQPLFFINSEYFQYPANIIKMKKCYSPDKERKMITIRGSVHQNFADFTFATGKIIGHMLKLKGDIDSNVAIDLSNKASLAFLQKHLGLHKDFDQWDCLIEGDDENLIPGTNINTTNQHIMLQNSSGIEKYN
Apaf-1 inh – inhibitors of human Apaf-1 apoptosome | actives 0.71% (n = 330,000) | AID 489030 | inhibition, % at 20 µM | reconstituted apoptosome caspase-3 activity, DEVD-Rh110 fluorescence; active = inhibition of at least 40% at 20 µM
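Material: reconstituted apoptosome with Apaf-1, cytochrome c, caspase-9, procaspase-3, dATP / Buffer or medium: pH 7.5 Hepes buffer with CHAPS, BSA, DTT / Also added: cytochrome c with DEVD-Rh110 / Schedule: compound with Apaf-1, dATP, procaspase-3 30 min, then 50 min reaction, room temperature / Technique: rhodamine 110 fluorescence at Ex 480/Em 540 nm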
PAFAH2 FP inh – inhibitors of human PAFAH2; Q99487; AID 492956; recombinant PAFAH2, FP-rhodamine activity probe, fluorescence polarization; actives 0.99% (n = 340,000); inhibition, % at 3.39 µM;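 active = inhibition above the mean over all tested compounds plus 3 SD, cut at about 30% in these data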;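 note: inhibitors block probe labeling of enzyme so polarization drops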
PREPL inhibitor – inhibitors of human prolyl oligopeptidase-like enzyme PREPL | actives 0.68% (n = 320,000) | Q4J6C6 | recombinant PREPL, fluorescence polarization activity-based probe | inhibition, % at 5.96 µM | AID 2751; in the data active = inhibition above about 43%
PAFAH1B2 FP inh – inhibitors of human PAFAH1B2; inhibition, % at 3.39 µM; AID 492953; recombinant PAFAH1B2, FP-rhodamine activity probe, fluorescence polarization; P68402; actives 1.2% (n = 340,000);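 active = inhibition above the mean of all tested compounds plus 3 SD, cut at about 24% in these data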
Target sequence (P68402 whole entry, looked up): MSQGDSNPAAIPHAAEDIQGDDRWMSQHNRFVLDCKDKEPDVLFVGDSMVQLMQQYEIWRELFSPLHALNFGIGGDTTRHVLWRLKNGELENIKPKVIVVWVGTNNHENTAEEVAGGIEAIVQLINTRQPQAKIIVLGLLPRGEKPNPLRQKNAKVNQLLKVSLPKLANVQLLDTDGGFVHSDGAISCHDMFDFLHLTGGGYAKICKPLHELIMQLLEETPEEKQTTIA
PAFAH1B3 inh – inhibitors of human PAFAH1B3; recombinant PAFAH1B3, FP-rhodamine probe, fluorescence polarization; actives 0.28% (n = 340,000); AID 492972; Q15102; inhibition, % at 3.39 µM;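 active = inhibition above the screen-wide average of all tested compounds plus 3 SD, cut at about 25% in these data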
PAFAH2 confirm – confirmation of human PAFAH2 inhibitors. recombinant PAFAH2, FP-rhodamine activity probe, fluorescence polarization. actives 65% (n = 2,300). inhibition, % at 3.39 µM. shares compounds with PAFAH2 FP inh;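 active = mean inhibition over three repeats above a set limit taken from the earlier primary screen, cut at about 30% in these data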;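 note: inhibitor blocks binding of rhodamine activity probe so polarization falls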
Each line names hits and unclear results; the compound was inactive in the other large screens (follow-up assays come after a bar, where shown).

O=C(CCCn1c(SCC(=O)c2ccc(O)c(O)c2)nc2ccccc2c1=O)NCC1CCCO1 (centres undefined)	pPAFAH FP inh 34, PAFAH2 FP inh 35 | PAFAH2 confirm inactive
COc1cc2cc(Oc3ccc4ccc(=O)oc4c3)c(=O)oc2cc1OC1OC(COC(=O)CC(C)(O)CC(=O)O)C(O)C(O)C1O (centres undefined)	none
CCCCCOc1ccc(NC(=O)C(=O)NCC2CCCN2CC)cc1 (centres undefined)	none
Cn1c(N)c(C(=O)COC(=O)CNC(=O)c2ccccc2Cl)c(=O)n(C)c1=O	none
COc1ccccc1NS(=O)(=O)c1cc(NC(=O)C2CCC2)ccc1N1CCCCC1	none
CSc1nnc(-c2ccccc2)c(-c2ccccc2)n1	none
COC(=O)C1=C(O)/C(=C\c2ccc(OCC(=O)Nc3ccc(OC)cc3)cc2)N=C1C	none
COc1ccccc1NS(=O)(=O)c1ccc(O)c(C(=O)OCC(=O)c2ccc(Cl)cc2Cl)c1	PAFAH2 FP inh 38 | PAFAH2 confirm inactive
O=c1c2c(nc3cc(-c4ccccc4)[nH]n13)CCS2	PAFAH2 FP inh 43 | PAFAH2 confirm inactive
CC(=O)N1C(C)(C)CC(=NOC(=O)c2ccccc2)CC1(C)C	PAFAH2 FP inh 67 | PAFAH2 confirm 57
Cc1ccc(S(=O)(=O)N2CCOCC2)cc1C(=O)N1CCN(c2ncccn2)CC1	none (no result: pPAFAH FP inh, PREPL inhibitor)
O=C1CCCN1CCCNC(=S)Nc1cccc2ccccc12	none
O=C(COC(=O)CC1CCCC1)Nc1ccc(Br)cc1F	PAFAH2 FP inh 47 | PAFAH2 confirm 41
N=C1S/C(=C\c2ccc(-c3cccc(Cl)c3)o2)C(=O)N1c1nccs1	PAFAH2 FP inh 45 (no result: Apaf-1 inh) | PAFAH2 confirm inactive
Cc1cc(C(=O)OCC(=O)Nc2cccc(S(=O)(=O)N3CCOCC3)c2)c(C)o1	PAFAH2 FP inh 36 | PAFAH2 confirm inactive
O=C(COC(=O)c1cc(S(=O)(=O)N2CCCC2)ccc1O)Nc1ccc(F)cc1F	PAFAH2 FP inh 42 | PAFAH2 confirm inactive
COCCNC(=O)c1ccc(N2CC3CC(C2)c2cccc(=O)n2C3)c(NC(=O)c2c(F)cccc2F)c1 (centres undefined)	none
N#Cc1ccc(NC(=O)COC(=O)c2ccc(F)c(S(=O)(=O)N3CCOCC3)c2)cc1	PAFAH2 FP inh 48 | PAFAH2 confirm 39
COc1ccc(S(=O)(=O)N2CCOCC2)cc1NC(=O)Cc1c(Cl)cccc1Cl	PAFAH2 FP inh 49 | PAFAH2 confirm 45
CC1(C)NC(=S)NC1=S	none (no result: pPAFAH FP inh, Apaf-1 inh, PREPL inhibitor)
Cc1cc(C(=O)NCC(=O)Nc2ccc(F)c(F)c2)c(C)o1	none
Cc1ccc(C(=O)OCC(=O)Nc2ccc3c(c2)OCO3)cc1S(=O)(=O)N1CCOCC1	PAFAH2 FP inh 74 | PAFAH2 confirm 76
O=C(COC(=O)c1ccccc1C(=O)N1CCN(c2ccccc2)CC1)Nc1ccccc1	PAFAH2 FP inh 63 | PAFAH2 confirm 60
CC(C)(CNC(=O)C1c2ccccc2-c2ccccc21)N1CCOCC1	none
O=C(Nc1cccc(S(=O)(=O)NC2=NCCC2)c1)c1cnc(Cl)c(Cl)c1	none
CC(=O)Nc1ccc(S(=O)(=O)N(C)CC(=O)OCC(=O)NCc2ccco2)cc1	none
CCS(=O)(=O)c1ccc(O)c(NC(=O)/C=C/c2ccccc2)c1	PAFAH2 FP inh 75 | PAFAH2 confirm 73
O=c1c2ccccc2nc2n1CC/C2=C/N1CCN(c2cccc(C(F)(F)F)c2)CC1	PAFAH2 FP inh 33 | PAFAH2 confirm inactive
Cc1noc(C)c1S(=O)(=O)N1CCC(C(=O)O)CC1	none
O=C(NC1CCCC1)C(c1ccccn1)N(Cc1ccccc1F)C(=O)c1csnn1 (centres undefined)	none
O=C(OCc1nnc(-c2ccccc2)o1)c1cccc(S(=O)(=O)N2CCOCC2)c1	PAFAH2 FP inh 57 | PAFAH2 confirm 40
O=C1OC(C(=O)NCc2ccccc2)Cc2ccccc21 (centres undefined)	PAFAH2 FP inh 35 | PAFAH2 confirm inactive
Cc1ccc(S(=O)(=O)N(C)C)cc1NC(=O)COC(=O)CC1CCCC1	PAFAH2 FP inh 32 | PAFAH2 confirm inactive
COc1ccc2c(c1)CCCC21NC(=O)N(CC(=O)N2CC(C)OC(C)C2)C1=O (centres undefined)	none
O=C(COc1ccc(F)cc1Cl)Nc1ccccc1C(=O)N1CCCCC1	none
O=c1oc(-c2ccc(Br)o2)nc2ccccc12	PAFAH2 FP inh 60 | PAFAH2 confirm 65
C/C(=N\NC(=O)c1ccccn1)C12CC3CC(CC(C3)C1)C2	PAFAH2 FP inh 38 | PAFAH2 confirm inactive
O=C(O)CCCN1C(=O)/C(=C/c2ccc(-c3nc4ccccc4s3)o2)SC1=S	PAFAH2 FP inh 50 | PAFAH2 confirm 51
Cc1ccc(NC(=O)Cc2nc(CN(C)CC(=O)Nc3ccc(C)cc3)cs2)cc1	PAFAH2 FP inh 31 | PAFAH2 confirm inactive
CC(C)(C)c1ccc(OCC(=O)Nc2ccc(C(=O)Nc3ccccc3C(=O)O)cc2)cc1	none
O/N=C1/CCc2cccc3cccc1c23	none
Cc1ccc(NC(=O)COC(=O)C2CC3C=CC2C3)cc1S(=O)(=O)N1CCCCC1 (centres undefined)	PAFAH2 FP inh 60 | PAFAH2 confirm 52
CCN(CC)c1ccc(S(=O)(=O)N2CCOCC2)cc1NC(=O)COC(=O)/C=C/c1ccc(O)c(OC)c1	PAFAH2 FP inh 65 (no result: pPAFAH FP inh, Apaf-1 inh, PREPL inhibitor) | PAFAH2 confirm 66
O=C(CC1SC(N2CCCC2)=NC1=O)Nc1ccc(C(=O)Nc2ncccc2O)cc1 (centres undefined)	none
CCOc1ncccc1C(=O)OCC(=O)Nc1cccc(C(C)=O)c1	PAFAH2 FP inh 62 | PAFAH2 confirm 55
CCC1(C2=CCCCC2)C(=O)NC(=O)N=C1N (centres undefined)	none (no result: pPAFAH FP inh, Apaf-1 inh, PREPL inhibitor)
CCOc1ncccc1C(=O)OCC(=O)Nc1ccc(S(=O)(=O)N2CCCC2)cc1	none
O=C(N/N=C1/C(=O)c2cccc3cccc1c23)c1ccc(Cl)cc1	PAFAH2 FP inh 56 | PAFAH2 confirm 35
CCOCCCNC(=O)C(NC(=O)c1ccc2c(c1)OCO2)c1ccc(Cl)cc1 (centres undefined)	none
CCOc1ccc(C(=O)N/N=C/c2ccc(-c3ccc(S(=O)(=O)Nc4ncccn4)cc3)o2)cc1	none
COc1ccc(-n2ncc(S(=O)(=O)c3ccccc3)c2-c2ccc(Cl)cc2)cc1	none
COc1ccccc1CCC(=O)OCC(=O)Nc1cccc(S(=O)(=O)N2CCOCC2)c1	PAFAH2 FP inh 73 | PAFAH2 confirm 66
Cc1ccc(NC(=O)c2cc(N3C(=O)C=CC3=O)ccc2N2CCOCC2)cc1	none (no result: pPAFAH FP inh, Apaf-1 inh, PREPL inhibitor)
Cc1cc(C(=O)COC(=O)COc2ccccc2C#N)c(C)n1CC1CCCO1 (centres undefined)	none
COC(=O)c1ccsc1NC(=O)c1cccc(OC)c1	none
Cc1csc(Sc2ccc(C(=O)OCC(=O)Nc3ccc(F)cc3[N+](=O)[O-])cc2[N+](=O)[O-])n1	PAFAH2 FP inh 34 | PAFAH2 confirm inactive
O=C(c1cc2c(s1)CCCC2)n1cccn1	PAFAH2 FP inh 63, PREPL inhibitor 68 | PAFAH2 confirm 55
O=C(COC(=O)c1ccc2ncsc2c1)NCc1ccccc1Cl	PAFAH2 FP inh 84 | PAFAH2 confirm 67
CC(C)C(OC(=O)CN1C(=O)c2ccccc2C1=O)C(=O)NC1CCCC1 (centres undefined)	none

Compound activity: PubChem, several laboratories
